Experimental data: ChEMBL document CHEMBL1149664, “Anthranilamide inhibitors of factor Xa” (2007)

Key:
[1] = molecular target: Prothrombin (Homo sapiens) (UniProt P00734); test: Inhibition of human factor 2a
Procedure, shortened: (§1)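 Values are reported as an apparent association constant (Kassoc) between enzyme and inhibitor, in 10^6 L/mol.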

[2] = molecular target: Coagulation factor X (Homo sapiens) (UniProt P00742); test: Inhibition of human factor 10a; procedure, shortened: as §1
Plasma [3] = test: Anticoagulant potency in human citreated plasma assessed as concentration required to double activated partial thromboplastin time; format: functional
Plasma [4] = test: Anticoagulant potency in human citreated plasma assessed as concentration required to double prothrombin time; format: functional

Chain of Coagulation factor X (Homo sapiens) (P00742 41-179 limits assumed): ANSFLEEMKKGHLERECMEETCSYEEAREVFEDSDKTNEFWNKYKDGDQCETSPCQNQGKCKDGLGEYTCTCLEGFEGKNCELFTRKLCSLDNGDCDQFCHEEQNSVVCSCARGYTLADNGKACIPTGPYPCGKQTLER
Chain of Coagulation factor X (Homo sapiens) (P00742 235-488 limits assumed): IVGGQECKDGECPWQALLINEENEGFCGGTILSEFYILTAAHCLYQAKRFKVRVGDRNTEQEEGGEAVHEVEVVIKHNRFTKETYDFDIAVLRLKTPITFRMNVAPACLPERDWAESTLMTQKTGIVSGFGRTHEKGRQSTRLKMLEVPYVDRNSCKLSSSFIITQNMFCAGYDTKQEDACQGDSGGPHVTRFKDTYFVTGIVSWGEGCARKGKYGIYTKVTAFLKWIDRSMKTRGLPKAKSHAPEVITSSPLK

SMILES | Kapp [1] | Kapp [2] | Activity (Plasma [3]) [µM] | Activity (Plasma [4]) [µM]
CN1CCN(c2ccc(C(=O)Nc3ccccc3C(=O)Nc3ccc(Cl)cn3)c(OCCCN)c2)CC1 | 2 10^6L/mol | 82 10^6L/mol | – | –
CC(C)(C)c1ccc(C(=O)Nc2ccccc2C(=O)Nc2ccc(Cl)cn2)c(OC2CCN(CC3CC3)CC2)c1 | 37 10^6L/mol | 1370 10^6L/mol | 2.4 | 2.5
COc1ccc(C(=O)Nc2ccccc2C(=O)Nc2ccc(C(C)(C)C)cc2)cc1 | – | 0.03 10^6L/mol | – | –
NCCCOc1cc(N2CCCCC2)ccc1C(=O)Nc1ccccc1C(=O)Nc1ccc(Cl)cn1 | 17 10^6L/mol | 323 10^6L/mol | 1 | 0.93
CC(C)(C)c1ccc(C(=O)Nc2ccccc2C(=O)Nc2ccc(Cl)cn2)c(OC2CCN(C(=O)CCC(=O)O)CC2)c1 | 4 10^6L/mol | 714 10^6L/mol | 6.1 | 5.3
NCCCOc1cc(N2CCCCCC2)ccc1C(=O)Nc1ccccc1C(=O)Nc1ccc(Cl)cn1 | 25 10^6L/mol | 130 10^6L/mol | 3.1 | 2.7
CC(C)(C)OC(=O)N1CCCCC1COc1cc(C(C)(C)C)ccc1C(=O)Nc1ccccc1C(=O)Nc1ccc(Cl)cn1 (stereo not drawn) | 3.9 10^6L/mol | 3.1 10^6L/mol | >70 | >70
CC(C)(C)c1ccc(C(=O)Nc2ccccc2C(=O)Nc2ccc(Cl)cn2)c(OC2CCN(C(=O)Nc3ccccc3F)CC2)c1 | 27 10^6L/mol | 307 10^6L/mol | 21.5 | 30.2
CN(C)CCCNC(=S)N1CCC(Oc2cc(C(C)(C)C)ccc2C(=O)Nc2ccccc2C(=O)Nc2ccc(Cl)cn2)CC1 | 145 10^6L/mol | 170 10^6L/mol | 2.9 | 2.9
CC(C)(C)c1ccc(C(=O)Nc2ccccc2C(=O)Nc2ccc(Cl)cn2)cc1 | – | 42 10^6L/mol | – | –
CC(C)(C)c1ccc(C(=O)Nc2ccccc2C(=O)Nc2ccc(Cl)cn2)c(OC2CCN(C(=O)Cn3cnnn3)CC2)c1 | 134 10^6L/mol | 448 10^6L/mol | 8 | 10
CC(C)(C)c1ccc(C(=O)Nc2ccccc2C(=O)Nc2ccc(Cl)cn2)c(OCC2CCCCN2)c1 (stereo not drawn) | 67 10^6L/mol | 219 10^6L/mol | 1.4 | 1.4
NCCCOc1cc(N2CCOCC2)ccc1C(=O)Nc1ccccc1C(=O)Nc1ccc(Cl)cn1 | 5.8 10^6L/mol | 516 10^6L/mol | 0.26 | 0.34
Cn1nccc1C(=O)N1CCC(Oc2cc(C(C)(C)C)ccc2C(=O)Nc2ccccc2C(=O)Nc2ccc(Cl)cn2)CC1 | 21 10^6L/mol | 513 10^6L/mol | 5.7 | 7.6
CCCN1CCC(Oc2cc(C(C)(C)C)ccc2C(=O)Nc2ccccc2C(=O)Nc2ccc(Cl)cn2)CC1 | 30 10^6L/mol | 1940 10^6L/mol | 3.1 | 3.3
CC(C)(C)c1ccc(C(=O)Nc2ccccc2C(=O)Nc2ccc(Cl)cn2)c(OC2CCN(Cc3ccccc3)CC2)c1 | 20 10^6L/mol | 488 10^6L/mol | 28.1 | 44.6
NCCCOc1cc(N2CC[C@@H](N)C2)ccc1C(=O)Nc1ccccc1C(=O)Nc1ccc(Cl)cn1 | 7.3 10^6L/mol | 874 10^6L/mol | 0.4 | 0.45
CC(C)(C)c1ccc(C(=O)Nc2ccccc2C(=O)Nc2ccc(Cl)cc2)cc1 | – | 0.5 10^6L/mol | – | –
CC(C)(C)c1ccc(C(=O)Nc2ccccc2C(=O)Nc2ccc(Cl)cn2)c(OC2CCN(Cc3ncc[nH]3)CC2)c1 | 54 10^6L/mol | 2160 10^6L/mol | 1.8 | 2.6
CN1CCCN(c2ccc(C(=O)Nc3ccccc3C(=O)Nc3ccc(Cl)cn3)c(OCCCN)c2)CC1 | 24 10^6L/mol | 8970 10^6L/mol | 0.1 | –

SMILES | Kapp [1] | Kapp [2] | Activity (Plasma [3]) [µM] | Activity (Plasma [4]) [µM]
CN1CCC(Oc2cc(C(C)(C)C)ccc2C(=O)Nc2ccccc2C(=O)Nc2ccc(Cl)cn2)CC1 | 61 10^6L/mol | 1630 10^6L/mol | 0.93 | 1.1
CC(C)(C)c1ccc(C(=O)Nc2ccccc2C(=O)Nc2ccc(Cl)cn2)c(OC2CCNCC2)c1 | 114 10^6L/mol | 1110 10^6L/mol | 0.85 | 0.88
NCCCOc1cc(N2CCCC2)ccc1C(=O)Nc1ccccc1C(=O)Nc1ccc(Cl)cn1 | 40 10^6L/mol | 3010 10^6L/mol | 0.41 | 0.41
CN(C)CC(=O)N1CCC(Oc2cc(C(C)(C)C)ccc2C(=O)Nc2ccccc2C(=O)Nc2ccc(Cl)cn2)CC1 | 60 10^6L/mol | 176 10^6L/mol | – | –
COc1ccc(NC(=O)c2ccccc2NC(=O)c2ccc(C(C)C)cc2)cc1 | – | 7 10^6L/mol | – | –
CC(C)(C)c1ccc(C(=O)Nc2ccccc2C(=O)Nc2ccc(Cl)cn2)c(OC2CCN(C(=S)NCc3cccnc3)CC2)c1 | 34 10^6L/mol | 733 10^6L/mol | 13.4 | 21.8
CC(C)(C)c1ccc(C(=O)Nc2ccccc2C(=O)Nc2ccc(Cl)cn2)c(OCCCN)c1 | 152 10^6L/mol | 1440 10^6L/mol | 0.85 | 0.79
COCCN1CCC(Oc2cc(C(C)(C)C)ccc2C(=O)Nc2ccccc2C(=O)Nc2ccc(Cl)cn2)CC1 | 24 10^6L/mol | 3080 10^6L/mol | 2.1 | 2.1
COc1ccc(NC(=O)c2ccccc2NC(=O)c2ccc(C(C)(C)C)cc2)cc1 | – | 5 10^6L/mol | – | –
CC(C)(C)c1ccc(C(=O)Nc2ccccc2C(=O)Nc2ccc(Cl)cn2)c(O)c1 | 0.02 10^6L/mol | 23 10^6L/mol | >100 | >100
CC(C)(CN)COc1cc(C(C)(C)C)ccc1C(=O)Nc1ccccc1C(=O)Nc1ccc(Cl)cn1 | 1100 10^6L/mol | 76 10^6L/mol | 2 | 1.6
CC(C)(C)c1ccc(C(=O)Nc2ccccc2C(=O)Nc2ccc(Cl)cn2)c(OC2CCN(Cc3ccsc3)CC2)c1 | 23 10^6L/mol | 450 10^6L/mol | 14.8 | 20
CC(C)(CNC(=O)OC(C)(C)C)COc1cc(C(C)(C)C)ccc1C(=O)Nc1ccccc1C(=O)Nc1ccc(Cl)cn1 | 0.14 10^6L/mol | 2.9 10^6L/mol | >70 | >70
CC(C)(C)OC(=O)NCCCOc1cc(C(C)(C)C)ccc1C(=O)Nc1ccccc1C(=O)Nc1ccc(Cl)cn1 | 0.2 10^6L/mol | 54 10^6L/mol | >70 | >70
CC(C)N1CCC(Oc2cc(C(C)(C)C)ccc2C(=O)Nc2ccccc2C(=O)Nc2ccc(Cl)cn2)CC1 | 25 10^6L/mol | 3440 10^6L/mol | 1.2 | 1.8
NCCCOc1cc(N2CCSCC2)ccc1C(=O)Nc1ccccc1C(=O)Nc1ccc(Cl)cn1 | 17 10^6L/mol | 709 10^6L/mol | 0.69 | 0.61
CC(C)(C)OC(=O)N1CCC(Oc2cc(C(C)(C)C)ccc2C(=O)Nc2ccccc2C(=O)Nc2ccc(Cl)cn2)CC1 | 6 10^6L/mol | 69 10^6L/mol | 55 | 64
COc1ccc(NC(=O)c2ccccc2NC(=O)c2ccc(OC)cc2)cc1 | – | 1 10^6L/mol | – | –
CC(C)(C)c1ccc(C(=O)Nc2ccccc2C(=O)Nc2ccc(Cl)cn2)c(OC2CCN(Cc3ccccc3C(=O)O)CC2)c1 | 72 10^6L/mol | 1160 10^6L/mol | 0.57 | 1
